Reference: ChEMBL document CHEMBL1158625, “Design of 1-piperazinyl-4-arylphthalazines as potent Smoothened antagonists” (Bioorg Med Chem Lett, 2010)
Calls of active or inactive are those of the source. The calls are words filed in the database; no cut-off is given here.

Experiments:
[1] = molecular target: CYP3A4 (Homo sapiens, UniProt P08684); assay: Inhibition of human CYP3A4 at 3 uM by HPLC-MS; assay type: ADME
[2] = Metabolic stability in human liver microsome assessed as compound turnover after 30 mins; assay type: ADME; details: liver microsomes, read-out: Stability
In short: (§1)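 Pooled human or rat liver microsomes (0.25 mg/mL), 37 °C, phosphate buffer pH 7.4, test compound 1 µM; NADPH 1 mM final; quenched at 0 or 30 min with organic solvent; unchanged parent by reversed-phase LC-MS/MS; percent turnover from peak area at 30 versus 0 min.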

[3] = molecular target: CYP2D6 (Homo sapiens, UniProt P10635); assay: Inhibition of human CYP2D6 at 3 uM by HPLC-MS; assay type: ADME
CYP2D6, sequence (P10635 whole entry): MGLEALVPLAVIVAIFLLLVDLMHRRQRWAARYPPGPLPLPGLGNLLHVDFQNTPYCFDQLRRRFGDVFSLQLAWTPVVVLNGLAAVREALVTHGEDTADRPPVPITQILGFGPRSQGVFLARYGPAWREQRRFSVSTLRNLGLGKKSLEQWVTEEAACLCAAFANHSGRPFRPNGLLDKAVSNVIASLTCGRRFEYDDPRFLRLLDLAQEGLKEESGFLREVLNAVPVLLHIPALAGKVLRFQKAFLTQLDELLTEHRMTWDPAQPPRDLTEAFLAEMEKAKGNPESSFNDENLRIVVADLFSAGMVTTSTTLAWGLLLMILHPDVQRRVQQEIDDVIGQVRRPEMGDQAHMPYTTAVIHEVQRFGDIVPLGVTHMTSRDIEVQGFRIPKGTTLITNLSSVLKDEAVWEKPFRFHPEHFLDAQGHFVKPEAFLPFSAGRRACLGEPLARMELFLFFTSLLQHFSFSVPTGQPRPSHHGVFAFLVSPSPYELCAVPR

[4] = Metabolic stability in rat liver microsome assessed as compound turnover after 30 mins; assay type: ADME; details: liver microsomes, read-out: Stability; in short: as §1
[5] = Oral bioavailability in mouse at 2 mg/kg; assay type: ADME, organism-based; details: in vivo
[6] = Half life in rat at 0.5 mg/kg, iv; assay type: ADME, organism-based; set-up: dose 0.5 mg/kg, route intravenous; details: in vivo
[7] = Oral bioavailability in cynomolgus monkey at 2 mg/kg; assay type: ADME, organism-based, Macaca fascicularis; details: in vivo
[8] = Clearance in cynomolgus monkey at 0.5 mg/kg, iv; assay type: ADME, organism-based, Macaca fascicularis; set-up: dose 0.5 mg/kg, route intravenous; details: in vivo
[9] = Clearance in mouse at 1 mg/kg, iv; assay type: ADME, organism-based; set-up: dose 1 mg/kg, route intravenous; details: in vivo
[10] = Oral bioavailability in dog at 2 mg/kg; assay type: ADME, organism-based, Canis lupus familiaris; details: in vivo
[11] = tested on: Medulloblastoma cell; assay: Antitumor activity against mouse Ptch+/- p53-/- medulloblastoma cells xenografted Harlan nu/nu mouse at 10 mg/kg, po qd administered after 8 days tumor implantation measured after 15 days; assay type: functional, organism-based; set-up: dose 10 mg/kg
In short: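 Tumors from p53-/- Ptch+/- crossbred mice transplanted into immunocompromised mice; after 8 days animals randomized to compound 10 mg/kg QD oral or vehicle; tumor volume followed, reduction assessed day 15 versus treatment onset day 8; ten mice per group; Dunnett's method.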

[12] = Volume of distribution at steady state in rat at 0.5 mg/kg, iv; assay type: ADME, organism-based; set-up: dose 0.5 mg/kg, route intravenous; details: in vivo, read-out: Vdss
[13] = Clearance in rat at 0.5 mg/kg, iv; assay type: ADME, organism-based; set-up: dose 0.5 mg/kg, route intravenous; details: in vivo
[14] = Clearance in dog at 0.5 mg/kg, iv; assay type: ADME, organism-based, Canis lupus familiaris; set-up: dose 0.5 mg/kg, route intravenous; details: in vivo
[15] = species on record: Mus musculus; assay: Reduction in Gli1 mRNA expression in mouse skin after 6 hrs of treatment by RT-PCR; assay type: functional, organism-based
In short: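 Mouse hind flanks depilated with wax; five days later single oral dose 2, 20 or 100 mg/kg; skin harvested after 6 h; Gli1 RNA by quantitative real-time PCR normalized to RGS (Pitx2) RNA; four mice per group, two samples each; Dunnett's method; plasma levels also measured.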

[16] = Volume of distribution at steady state in mouse at 1 mg/kg, iv; assay type: ADME, organism-based; set-up: dose 1 mg/kg, route intravenous; details: in vivo, read-out: Vdss
[17] = Half life in cynomolgus monkey at 0.5 mg/kg, iv; assay type: ADME, organism-based, Macaca fascicularis; set-up: dose 0.5 mg/kg, route intravenous; details: in vivo
[18] = Oral bioavailability in rat at 2 mg/kg; assay type: ADME, organism-based; details: in vivo
[19] = Half life in dog at 0.5 mg/kg, iv; assay type: ADME, organism-based, Canis lupus familiaris; set-up: dose 0.5 mg/kg, route intravenous; details: in vivo
[20] = Volume of distribution at steady state in dog at 0.5 mg/kg, iv; assay type: ADME, organism-based, Canis lupus familiaris; set-up: dose 0.5 mg/kg, route intravenous; details: in vivo, read-out: Vdss
[21] = Half life in mouse at 1 mg/kg, iv; assay type: ADME, organism-based; set-up: dose 1 mg/kg, route intravenous; details: in vivo
[22] = Volume of distribution at steady state in cynomolgus monkey at 0.5 mg/kg, iv; assay type: ADME, organism-based, Macaca fascicularis; set-up: dose 0.5 mg/kg, route intravenous; details: in vivo, read-out: Vdss
[23] = molecular target: Protein smoothened (Mus musculus, UniProt P56726); assay: Inhibition of mouse SMO expressed in NIH-3T3 cells; assay type: cell-based, NIH3T3
Protein smoothened, sequence (P56726 whole entry): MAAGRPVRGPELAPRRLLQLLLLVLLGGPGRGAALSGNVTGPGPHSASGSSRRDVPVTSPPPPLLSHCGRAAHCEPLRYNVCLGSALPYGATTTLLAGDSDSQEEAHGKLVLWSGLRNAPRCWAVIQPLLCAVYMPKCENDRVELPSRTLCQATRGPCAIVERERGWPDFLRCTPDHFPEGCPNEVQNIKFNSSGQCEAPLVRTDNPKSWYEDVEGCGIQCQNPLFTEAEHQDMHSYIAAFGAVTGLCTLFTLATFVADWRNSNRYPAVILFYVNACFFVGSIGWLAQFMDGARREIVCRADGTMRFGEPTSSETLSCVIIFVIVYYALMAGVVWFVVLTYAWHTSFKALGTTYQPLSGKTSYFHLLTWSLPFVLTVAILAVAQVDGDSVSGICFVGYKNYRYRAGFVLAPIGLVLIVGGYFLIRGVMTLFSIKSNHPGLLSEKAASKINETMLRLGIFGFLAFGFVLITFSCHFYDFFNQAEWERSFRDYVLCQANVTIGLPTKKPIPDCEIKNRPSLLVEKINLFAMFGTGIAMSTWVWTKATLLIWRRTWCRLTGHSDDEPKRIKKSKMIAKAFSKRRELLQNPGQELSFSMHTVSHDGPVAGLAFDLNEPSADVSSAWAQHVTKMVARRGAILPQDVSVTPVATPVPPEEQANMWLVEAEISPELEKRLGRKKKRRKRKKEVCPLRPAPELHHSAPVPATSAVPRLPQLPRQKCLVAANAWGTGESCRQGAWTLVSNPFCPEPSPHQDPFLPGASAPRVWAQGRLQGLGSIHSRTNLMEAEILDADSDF

CYP3A4, sequence (P08684 whole entry): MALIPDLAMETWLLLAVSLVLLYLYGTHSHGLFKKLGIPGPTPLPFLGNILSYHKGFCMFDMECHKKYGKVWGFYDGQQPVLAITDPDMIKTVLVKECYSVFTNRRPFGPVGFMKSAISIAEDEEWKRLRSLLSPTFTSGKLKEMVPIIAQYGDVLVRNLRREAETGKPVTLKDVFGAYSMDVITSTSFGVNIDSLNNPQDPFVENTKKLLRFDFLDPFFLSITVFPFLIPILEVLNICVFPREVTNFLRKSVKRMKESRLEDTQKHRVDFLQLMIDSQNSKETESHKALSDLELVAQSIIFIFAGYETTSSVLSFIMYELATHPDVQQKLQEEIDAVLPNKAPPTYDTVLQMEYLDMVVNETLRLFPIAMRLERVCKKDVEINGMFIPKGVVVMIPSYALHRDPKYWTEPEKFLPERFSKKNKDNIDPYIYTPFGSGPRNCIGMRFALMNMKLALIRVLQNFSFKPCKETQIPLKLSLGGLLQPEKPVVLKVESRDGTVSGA

Structure (SMILES)	inhibition at 3 µM [1]	metabolised at 0.5 h [2]	inhibition at 3 µM [3]	metabolised at 0.5 h [4]	further results
Cc1ccc(-c2nnc(N3CCN(C(=O)c4ccccc4)C[C@H]3C)c3ccccc23)cc1	< 10%	56%	< 10%	55%	
O=C(c1nccs1)N1CCN(c2nnc(-c3ccccc3)c3ccccc23)CC1	< 10%	48%	89%	25%	
CC(C)c1ccc(-c2nnc(N3CCN(C(=O)c4ccccc4)C[C@H]3C)c3ccccc23)cc1	14%	41%	20%	73%	
C[C@@H]1CN(C(=O)c2ccccc2)CCN1c1nnc(-c2ccc(C(C)(C)C)cc2)c2ccccc12	25%	89%	10%	94%	
C[C@H]1CN(c2nnc(-c3ccc(C(F)(F)F)cc3)c3ccccc23)CCN1C(=O)c1ccccc1	49%	< 10%	< 10%	< 10%	
C[C@H]1CN(c2nnc(N3CC=CC=N3)c3ccccc23)CCN1C(=O)c1ccccc1	< 10%	< 10%	15%	< 10%	
CC(=O)N1CCN(c2nnc(-c3ccccc3)c3ccccc23)CC1		10%	29%	10%	
O=C(c1ccco1)N1CCN(c2nnc(-c3ccccc3)c3ccccc23)CC1	< 10%	43%	48%	32%	
O=C(c1ccccc1)N1CCN(c2nnc(-c3ccccc3)c3ccccc23)CC1	< 10%	19%	11%	12%	
C[C@@H]1CN(C(=O)c2ccccc2)CCN1c1nnc(-c2ccc(C(F)(F)F)cc2)c2ccccc12	< 10%	13%	15%	11%	bioavailability [5]: 65%; half-life [6]: 9.5 h; bioavailability [7]: 31%; clearance [8]: 8.83 mL/min/kg; clearance [9]: 5 mL/min/kg; bioavailability [10]: 60%; Activity [11]: Active; Vd [12]: 5.07 L/kg; clearance [13]: 6.83 mL/min/kg; clearance [14]: 3.33 mL/min/kg; Activity [15]: Dose-dependent effect; Vd [16]: 1.4 L/kg; half-life [17]: 4.3 h; bioavailability [18]: 39%; half-life [19]: 10 h; Vd [20]: 2.96 L/kg; half-life [21]: 3.4 h; Vd [22]: 2.52 L/kg
C[C@H]1CN(c2nnc(-c3ccccc3)c3ccccc23)CCN1C(=O)c1ccccc1	< 10%	< 10%	11%	21%	
Cc1ccccc1-c1nnc(N2CCN(C(=O)c3ccccc3)CC2)c2ccccc12	< 10%	90%	24%	40%	
C[C@H]1CN(c2nnc(-c3cccnc3)c3ccccc23)CCN1C(=O)c1ccccc1	12%	10%	< 10%	12%	
O=C(c1ccccc1)N1CCN(c2nnc(-c3ccc(Cl)cc3)c3ccccc23)CC1	16%	20%	24%	10%	
C[C@H]1CN(c2nnc(-c3ccc(F)cc3)c3ccccc23)CCN1C(=O)c1ccccc1	20%	10%	18%	15%	
Cc1ccc(-c2nnc(N3CCN(C(=O)c4ccccc4)CC3)c3ccccc23)cc1	< 10%	45%	< 10%	72%	
O=C(c1ccccc1)N1CCN(c2nnc(-c3ccccc3Cl)c3ccccc23)CC1	< 10%	62%	< 10%	15%	
C[C@@H]1CN(C(=O)c2ccccc2)CCN1c1nnc(-c2ccc(C3CC3)cc2)c2ccccc12	31%	34%	< 10%	21%	

Structure (SMILES)	inhibition at 3 µM [1]	metabolised at 0.5 h [2]	inhibition at 3 µM [3]	metabolised at 0.5 h [4]	further results
C[C@H]1CN(C(=O)c2ccccc2)CCN1c1nnc(-c2ccccc2)c2ccccc12		< 10%		23%	
C[C@@H]1CN(c2nnc(-c3ccccc3)c3ccccc23)CCN1C(=O)c1ccccc1	< 10%	17%	< 10%	21%	
C[C@@H]1CN(C(=O)c2ccccc2)CCN1c1nnc(-c2ccc(CO)cc2)c2ccccc12	15%	14%	< 10%	13%	
C[C@H]1CN(c2nnc(-c3ncco3)c3ccccc23)CCN1C(=O)c1ccccc1	< 10%	10%	27%	23%	
C[C@@H]1CN(C(=O)c2ccccc2)CCN1c1nnc(-c2ccc(Cl)cc2)c2ccccc12	< 10%	38%	60%	12%	
C[C@@H]1CN(C(=O)c2ccccc2)CCN1c1nnc(-c2ccccc2)c2ccccc12	< 10%	44%	47%	39%	
C[C@H]1CN(c2nnc(-c3ccc(Cl)cc3)c3ccccc23)CCN1C(=O)c1ccccc1	40%	< 10%	43%	< 10%	
O=C(c1cccs1)N1CCN(c2nnc(-c3ccccc3)c3ccccc23)CC1					IC50 [23]: 22 nM
O=C(c1ccccc1)N1CCN(c2nnc(-c3ccc(Cl)c(Cl)c3)c3ccccc23)CC1	< 10%	31%		10%	
C[C@@H]1CN(C(=O)c2ccccc2)CCN1c1nnc(-c2ccc(N(C)C)cc2)c2ccccc12	90%	59%	26%	82%	
O=C(c1ccccc1)N1CCN(c2nnc(-c3ccc(F)cc3)c3ccccc23)CC1	< 10%	17%	29%	10%	
Cc1ccc(-c2nnc(N3CCN(C(=O)c4ccccc4)[C@@H](C)C3)c3ccccc23)cc1	13%	38%	10%	43%	
C[C@@H]1CN(C(=O)c2ccccc2)CCN1c1nnc(-c2ccc(C#N)cc2)c2ccccc12	12%	< 10%	< 10%	< 10%	
C[C@H]1CN(c2nnc(-c3ccncc3)c3ccccc23)CCN1C(=O)c1ccccc1	58%	10%	52%	25%	
C[C@H]1CN(c2nnc(-c3ccccn3)c3ccccc23)CCN1C(=O)c1ccccc1	< 10%	< 10%	< 10%	< 10%	
COc1cccc(-c2nnc(N3CCN(C(=O)c4ccccc4)CC3)c3ccccc23)c1	< 10%	43%	19%	33%	
N#Cc1cccc(-c2nnc(N3CCN(C(=O)c4ccccc4)CC3)c3ccccc23)c1	< 10%	10%	18%	10%	
COc1ccc(-c2nnc(N3CCN(C(=O)c4ccccc4)CC3)c3ccccc23)cc1	< 10%	27%	19%	22%	
